Measurements as given in PMC8012241 (Alzheimer's & Dementia : Translational Research & Clinical …, 2021).
Blank lines part the entries; values can stand above or below the compound they belong to. Peptide text beside a SMILES is read from it.

Columns and labels:
[1] = biological target: solid insoluble form Aβ42 (s‐Aβ42) (Homo sapiens, UniProt P05067); assay: Proteolysis of solid insoluble s-Aβ42 by the peptide; format: biochemical; settings: over 7 days; 27% with peptide minus 17% without
Outline: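 s-Aβ42 (0.3 mg), washed with CH3CN and CH3OH, was incubated with or without peptide (1 mM final) with HSA (0.125% w/v) in PBS at 37°C for 7 days, at five times the a-Aβ42 scale. HPLC was run daily and fragments were identified by ESI-MS. Solid weight was recorded on day 0 and day 7. The net decrease ratio is the with-peptide decrease minus the without-peptide decrease.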

[2] = Plasma clearance following intravenous bolus injection; format: in vivo, Male Wistar/ST rats; settings: rat
[3] = Plasma level and brain uptake following intraperitoneal and nasal administration; format: in vivo, male ddY mice; settings: mouse; for AUC(0-t): male, ddY, 1 mg
Outline: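 Male ddY mice (25 g) received 1 mg of peptide either intranasally into the left nostril (100 mg/mL in PBS, 10 µL) or intraperitoneally (10 mg/mL in PBS). Blood was drawn at 5, 15 and 30 min. Brains were taken at 30 min after saline/heparin cardiac perfusion. Plasma and brain homogenate were extracted with methanol and assayed by positive-mode LC/MS on C18 (acetonitrile:0.1% acetic acid 10/90). AUC was computed to 30 min.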

A549 cells = assay: Effect on the growth of A549 cells; format: cell-based, human; settings: 72 hours
Outline: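 A549 cells were grown in DMEM with 10% FBS and penicillin/streptomycin at 37°C in 5% CO2, then seeded at 4 x 10^3 cells/well. After 24 h the medium was replaced and cells were treated with 0.2 mM test peptide, 0.2 mM FLAG peptide or 4 µM cisplatin for 72 h. WST-8 was added for 1 h. Absorbance was read at 450 nm against a 620 nm reference.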

[4] = In vitro stability in plasma and whole blood; format: in vitro ADME; settings: data not shown
[5] = biological target: authentic soluble form Aβ42 (a‐Aβ42) (Homo sapiens, UniProt P05067); settings: cleaved in the central region; cited from earlier work
authentic soluble form Aβ42 (a‐Aβ42), sequence (P05067 672-713): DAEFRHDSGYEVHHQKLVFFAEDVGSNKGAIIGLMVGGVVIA

amyloid beta 42 (Aβ42) = settings: serine protease inhibitor AEBSF; cited from earlier work
[6] = male, Wistar/ST, plasma, iv, 2 mg/animal

solid insoluble form Aβ42 (s‐Aβ42), sequence (P05067 672-713): as above

decreasing ratio of s‐Aβ42 by ANA‐TA9 (corrected for incubation without peptide) [1]: 10%
AUC [2, 6]: 124 ng·h/mL
clearance [2, 6]: 270 mL/min
initial half‐life in plasma ([2]; i.v. bolus 2 mg/head, LC/MS): 10 s
plasma concentration post‐injection ([2]; i.v. bolus 2 mg/head, within 15 minutes post-injection, LC/MS): below the detection limit
AUC(0-t) ([3]; inhaled or intranasal): 27.2 ng·h/mL
AUC(0-t) ([3]; ip): 193 ng·h/mL
nasal AUC as percentage of intraperitoneal AUC ([3]; up to 30 minutes, 1 mg each route): 14%
in vitro stability in plasma and whole blood [4]: not particularly labile
Compound: CC[C@H](C)[C@H](NC(=O)[C@H](CCSC)NC(=O)[C@H](CCCNC(=N)N)NC(=O)[C@H](Cc1ccc(O)cc1)NC(=O)[C@H](C)NC(=O)[C@H](CCC(N)=O)NC(=O)CNC(=O)[C@H](CCCCN)NC(=O)[C@@H](N)CO)C(=O)O [ANA‐TA9] (H-SKGQAYRMI-OH)
effect on the growth of A549 cells (A549 cells; 0.2 mM, WST-8, compared to 0.2 mM FLAG peptide control): did not show a significant inhibitory effect

Compound: [NH2][Pt]([NH2])([Cl])[Cl] [CDDP, Cisplatin, reference compound]
effect on the growth of A549 cells (A549 cells; 4 μM, WST-8, positive control): inhibited the growth

Compound: YKGSGFRMI [JAL‐TA9]
cleavage of a‐Aβ42 and s‐Aβ42 [5]: cleaved
effect of AEBSF on proteolytic activity (amyloid beta 42 (Aβ42)): completely inhibited
